What was measured:
Type in all cases: functional
HEp-2 = test: Growth inhibition of human Hep2 cells at 1 uM after 48 hrs by sulpharhodamine B assay; details: HEp-2, 48 h, read-out: GI
In short: (§1)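 This is the SRB protein-stain assay on adherent cells in RPMI-1640/MEM with 10% FCS. Each compound in DMSO (vehicle <0.2%) was applied at a single fixed concentration for 48 h. Cells were fixed with TCA and stained with SRB, and the dye was solubilised in Tris and read at 570/620 nm. Percent growth inhibition is relative to vehicle-treated controls, reported as mean ± SD of three experiments run in triplicate.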

PC-3 [1] = test: Growth inhibition of human PC3 cells at 1 uM after 48 hrs by sulpharhodamine B assay; details: PC-3, 48 h, read-out: GI; in short: as §1
HL-60 = test: Induction of apoptosis in human HL60 cells assessed as loss of mitochondrial membrane potential at 5 uM after 24 hrs by rodamine-123 staining-based flow cytometric analysis (reference value: 6%)
A549 = test: Growth inhibition of human A549 cells at 20 uM after 48 hrs by sulpharhodamine B assay; details: A549, 48 h, read-out: GI; in short: as §1
HeLa = test: Growth inhibition of human HeLa cells at 20 uM after 48 hrs by sulpharhodamine B assay; details: read-out: GI
In short: (§2)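 Cells grown at 37 °C, 5% CO2 in RPMI-1640/MEM with 10% FCS and penicillin/streptomycin, then seeded in 96-well plates and allowed to adhere overnight. Compound was added in DMSO (vehicle <0.2% in untreated controls) and incubated 48 h. Cells were fixed with ice-cold TCA, stained with 0.4% SRB in 1% acetic acid, and the dye solubilised in 10 mM Tris-base. OD read at 570 nm (reference 620 nm).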

HCT-15 = test: Growth inhibition of human HCT15 cells at 20 uM after 48 hrs by sulpharhodamine B assay; details: HCT-15, 48 h, read-out: GI; in short: as §1
DU-145 = test: Growth inhibition of human DU145 cells at 20 uM after 48 hrs by sulpharhodamine B assay; details: DU-145, 48 h, read-out: GI; in short: as §1
IMR-32 = test: Growth inhibition of human IMR32 cells at 20 uM after 48 hrs by sulpharhodamine B assay; details: IMR-32, 48 h, read-out: GI; in short: as §1
PC-3 [2] = test: Growth inhibition of human PC3 cells at 20 uM after 48 hrs by sulpharhodamine B assay; details: PC-3, 48 h, read-out: GI; in short: as §1
THP-1 = test: Growth inhibition of human THP1 cells at 20 uM after 48 hrs by sulpharhodamine B assay; details: THP-1, 48 h, read-out: GI
In short: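 Cells grown in RPMI-1640/MEM with 10% FCS, penicillin/streptomycin, 37 °C, 5% CO2. Seeded in 96-well plates, allowed to adhere overnight, then exposed 48 h to analogs in DMSO (vehicle <0.2% in controls). TCA-fixed, stained with 0.4% SRB in 1% acetic acid, dye solubilized in 10 mM Tris base, OD 570 nm (ref 620 nm). Mean ± SD of three experiments run in triplicate.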

OVCAR-5 = test: Growth inhibition of human OVCAR5 cells at 20 uM after 48 hrs by sulpharhodamine B assay; details: OVCAR-5, 48 h, read-out: GI; in short: as §2

`CO[C@@]12[C@H](COC(N)=O)C3=C(C(=O)C(C)=C(N)C3=O)N1C[C@@H]1N[C@@H]12` [MITOMYCIN] was tested, and the inhibition of growth at 1 µM (HEp-2) was 78% and the inhibition of growth at 1 µM (PC-3 [1]) was 70%.

In the case of `CC[C@@]1(O)C(=O)OCc2c1cc1n(c2=O)Cc2cc3ccccc3nc2-1` [CAMPTOTHECIN], the Activity (HL-60) is reported as 55.5%.

With `O=c1[nH]cc(F)c(=O)[nH]1` [FLUOROURACIL] the inhibition of growth at 20 µM (A549) was 76%, the inhibition of growth at 20 µM (HeLa) was 71% and the inhibition of growth at 20 µM (HCT-15) was 63%. The inhibition of growth at 20 µM (DU-145) was 75%, the inhibition of growth at 20 µM (IMR-32) was 79% and the inhibition of growth at 20 µM (PC-3 [2]) was 75%. The inhibition of growth at 20 µM (THP-1) was 85% and the inhibition of growth at 20 µM (OVCAR-5) was 75%.

— ChEMBL document CHEMBL1944511, “Bakuchiol derivatives as novel and potent cytotoxic agents: a report” (Eur J Med Chem, 2012)
